Reference: ChEMBL document CHEMBL4033790, “Design and Synthesis of Novel Deuterated Ligands Functionally Selective for the γ-Aminobutyric Acid Type A Receptor (GABAAR) α6 Subtype with Improved Metabolic Stability and Enhanced Bioavailability” (J Med Chem, 2018)
≈ marks a conversion by molar mass, not a printed value. Each block holds one compound with its values, some of them ahead of it. Calls of active or inactive are those of the source. The rule behind the calls is not given here.

Assays:
[1] = Drug level in mouse liver microsomes treated with 7-Methoxy-d3-2-(4-methoxyphenyl)-2,5-dihydro-3H-pyrazolo-[4,3-c]quinolin-3-one after 60 mins by LC-MS analysis; format: ADME; conditions: 1 h
[2] = Drug level in human liver microsomes treated with 7-Methoxy-d3-2-(4-methoxyphenyl)-2,5-dihydro-3H-pyrazolo-[4,3-c]quinolin-3-one after 60 mins by LC-MS analysis; format: ADME; conditions: 1 h
[3] = Drug level in human liver microsomes treated with 7-Methoxy-d3-2-(6-methoxypyridin-3-yl)-2,5-dihydro-3Hpyrazolo[4,3-c]quinolin-3-one after 60 mins by LC-MS analysis; format: ADME; conditions: 1 h
[4] = Drug level in mouse liver microsomes treated with 7-Methoxy-d3-2-(6-methoxypyridin-3-yl)-2,5-dihydro-3Hpyrazolo[4,3-c]quinolin-3-one after 60 mins by LC-MS analysis; format: ADME; conditions: 1 h
[5] = Drug level in mouse liver microsomes treated with 7-Methoxy-2-(4-methoxy-d3-phenyl)-2,5-dihydro-3H-pyrazolo-[4,3-c]quinolin-3-one after 60 mins by LC-MS analysis; format: ADME; conditions: 1 h
[6] = Drug level in human liver microsomes treated with 7-Methoxy-2-(4-methoxy-d3-phenyl)-2,5-dihydro-3H-pyrazolo-[4,3-c]quinolin-3-one after 60 mins by LC-MS analysis; format: ADME; conditions: 1 h
[7] = Drug level in human liver microsomes treated with 7-Methoxy-2-(6-methoxy-d3-pyridin-3-yl)-2,5-dihydro-3Hpyrazolo[4,3-c]quinolin-3-one after 60 mins by LC-MS analysis; format: ADME; conditions: 1 h
[8] = Drug level in mouse liver microsomes treated with 7-Methoxy-2-(6-methoxy-d3-pyridin-3-yl)-2,5-dihydro-3Hpyrazolo[4,3-c]quinolin-3-one after 60 mins by LC-MS analysis; format: ADME; conditions: 1 h
[9] = molecular target: 5-hydroxytryptamine receptor 2B (Homo sapiens) (UniProt P41595); assay: Displacement of [3H]-LSD from human recombinant 5HT2B receptor expressed in HEK293 cells at 10 uM after 60 to 90 mins by scintillation counting; format: cell-based; conditions: tested as the 2H-labelled form
Sequence of 5-hydroxytryptamine receptor 2B (Homo sapiens) (P41595 whole entry): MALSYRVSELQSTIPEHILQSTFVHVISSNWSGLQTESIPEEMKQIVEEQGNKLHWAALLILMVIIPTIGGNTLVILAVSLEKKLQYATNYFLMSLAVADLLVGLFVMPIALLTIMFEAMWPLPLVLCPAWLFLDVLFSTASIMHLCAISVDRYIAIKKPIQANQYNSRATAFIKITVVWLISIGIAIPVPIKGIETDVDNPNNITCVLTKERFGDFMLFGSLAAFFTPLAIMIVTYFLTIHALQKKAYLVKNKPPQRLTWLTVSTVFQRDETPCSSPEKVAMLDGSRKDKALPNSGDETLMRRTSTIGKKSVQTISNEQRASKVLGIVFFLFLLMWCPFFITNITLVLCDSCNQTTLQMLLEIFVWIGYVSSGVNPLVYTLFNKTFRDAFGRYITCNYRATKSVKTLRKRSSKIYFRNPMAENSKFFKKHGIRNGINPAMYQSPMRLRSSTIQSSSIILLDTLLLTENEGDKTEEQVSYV

[10] = molecular target: 5-hydroxytryptamine receptor 7 (Homo sapiens) (UniProt P34969); assay: Displacement of [3H]-LSD from human recombinant 5HT7 receptor expressed in HEK293 cells at 10 uM after 60 to 90 mins by scintillation counting; format: cell-based; conditions: tested as the 2H-labelled form
Sequence of 5-hydroxytryptamine receptor 7 (Homo sapiens) (P34969 whole entry): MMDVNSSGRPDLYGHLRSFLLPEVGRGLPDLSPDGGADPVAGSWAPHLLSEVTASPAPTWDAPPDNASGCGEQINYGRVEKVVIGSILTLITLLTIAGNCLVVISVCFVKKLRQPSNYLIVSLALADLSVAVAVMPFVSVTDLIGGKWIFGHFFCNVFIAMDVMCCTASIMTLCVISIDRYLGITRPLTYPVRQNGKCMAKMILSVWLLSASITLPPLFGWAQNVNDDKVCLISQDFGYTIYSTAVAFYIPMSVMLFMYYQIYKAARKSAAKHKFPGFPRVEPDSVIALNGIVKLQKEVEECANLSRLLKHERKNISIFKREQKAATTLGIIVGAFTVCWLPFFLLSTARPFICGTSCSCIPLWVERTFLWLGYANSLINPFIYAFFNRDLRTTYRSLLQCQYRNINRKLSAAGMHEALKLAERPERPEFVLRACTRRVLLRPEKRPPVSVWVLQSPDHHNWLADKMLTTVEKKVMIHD

[11] = molecular target: Mu-type opioid receptor (Homo sapiens) (UniProt P35372); assay: Displacement of [3H]-DAMGO from human recombinant MOR expressed in HEK293 cells at 10 uM after 60 to 90 mins by scintillation counting; format: cell-based; conditions: tested as the 2H-labelled form
Sequence of Mu-type opioid receptor (Homo sapiens) (P35372 whole entry): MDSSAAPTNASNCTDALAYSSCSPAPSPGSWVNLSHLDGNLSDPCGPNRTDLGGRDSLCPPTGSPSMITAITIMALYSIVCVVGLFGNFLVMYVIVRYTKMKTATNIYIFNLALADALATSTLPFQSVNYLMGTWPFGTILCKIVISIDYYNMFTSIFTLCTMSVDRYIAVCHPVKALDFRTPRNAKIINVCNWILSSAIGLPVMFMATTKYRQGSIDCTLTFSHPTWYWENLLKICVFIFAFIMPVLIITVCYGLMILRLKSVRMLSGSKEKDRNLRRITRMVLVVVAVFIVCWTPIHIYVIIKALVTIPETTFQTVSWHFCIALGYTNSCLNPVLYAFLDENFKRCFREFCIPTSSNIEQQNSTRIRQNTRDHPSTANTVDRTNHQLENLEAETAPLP

[12] = system: Liver; assay: Half life in human liver microsomes at 10 uM by LC-MS/MS analysis; format: ADME, microsome
Outline: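 Compound at 10 μM final was preincubated 5 min at 37 °C with NADPH regenerating system in phosphate buffer, pH 7.4. Human or mouse liver microsomes (0.5 mg/mL protein) were added to start the reaction. Samples were taken at 0 (no microsomes) and 10–60 min and measured by LC-MS/MS against an internal standard. Half-life = 0.693/k, with k the slope of ln peak-area ratio versus time. Three experiments, each in duplicate.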

[13] = Metabolic stability in human liver microsomes assessed as parent compound remaining at 10 uM after 60 mins by LC-MS analysis; format: ADME, microsome; conditions: read-out: Stability
Outline: (§1)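 The 60 min samples of the microsomal incubation (10 μM compound, human or mouse liver microsomes at 0.5 mg/mL, NADPH regenerating system, 37 °C) were analysed by LC-MS. Detection used SIM mode with dual ESI/APCI ionization, calibrated to the retention times and masses of the parent and its O-demethylated metabolites. Peak intensities were measured.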

[14] = molecular target: GABA-A receptor; alpha-2/beta-3/gamma-2 (Homo sapiens) (UniProt P18507+P28472+P47869); assay: Positive allosteric modulation of GABA-A receptor alpha2beta3gamma2 (unknown origin) expressed in Xenopus laevis oocytes assessed as potentiation of EC3 GABA induced currents up to 1 uM at -60 mV holding potential by electrophysiological method relative to GABA; format: cell-based
Outline: (§2)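 Stage 5–6 defolliculated Xenopus oocytes were injected with 2.5 ng total mRNA per oocyte: α1, α2, α3 or α5 with β3 and γ2 at 1:1:5, and α4 or α6 with β3 and γ2 at 3:1:5. Oocytes were kept ≥36 h at 18 °C in NDE medium before recording. Compounds were co-applied with GABA titrated to EC3-5 for each oocyte. Curves were fitted with the Hill equation; mean ± SEM from ≥3 oocytes across two batches.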

[15] = molecular target: GABA-A receptor; alpha-6/beta-3/gamma-2 (Homo sapiens) (UniProt P18507+P28472+Q16445); assay: Positive allosteric modulation of GABA-A receptor alpha6beta3gamma2 (unknown origin) expressed in Xenopus laevis oocytes assessed as potentiation of EC3 GABA induced currents at 30 uM at -60 mV holding potential by electrophysiological method relative to GABA; format: cell-based; outline: as §2
[16] = Solubility of the compound in 0.01M HCl at pH 2 after 2 hrs by LC-MS analysis; format: physicochemical; conditions: buffer, pH 2, 2 h
Outline: (§3)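 10 mg compound dissolved in 2 mL DMAC; 10 μL of this added to 2 mL DI water (pH 7, sonicated) or 2 mL 0.01 M aq HCl (pH 2), held 2 h at 37 °C. Filtered through 0.45 micron filter, then quantified by LC-MS in SIM mode against calibration curves of standards in DMAC (n = 5); n=3.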

[17] = Metabolic stability in mouse liver microsomes assessed as parent compound remaining at 10 uM after 60 mins by LC-MS analysis; format: ADME, microsome; conditions: read-out: Stability; outline: as §1
[18] = molecular target: GABA A receptor alpha-4/beta-3/gamma-2 (Homo sapiens) (UniProt P18507+P28472+P48169); assay: Positive allosteric modulation of GABA-A receptor alpha4beta3gamma2 (unknown origin) expressed in Xenopus laevis oocytes assessed as potentiation of EC3 GABA induced currents up to 1 uM at -60 mV holding potential by electrophysiological method relative to GABA; format: cell-based; outline: as §2
[19] = species: Rattus norvegicus; assay: Displacement of [3H]-flunitrazepam from rat brain GABA-A receptor benzodiazepine site […] at 10 uM after 60 to 90 mins by scintillation counting; conditions: tested as the 2H-labelled form
[20] = Aqueous solubility of the compound in DI water at pH 7 after 2 hrs by LC-MS analysis; format: physicochemical; conditions: buffer, pH 7, 2 h; outline: as §3
[21] = molecular target: Voltage-gated inwardly rectifying potassium channel KCNH2 (Homo sapiens, UniProt Q12809); assay: Displacement of [3H]-dofetilide from human ERG expressed in HEK cell membranes at >10 uM after 60 to 90 mins by scintillation counting
Sequence of Voltage-gated inwardly rectifying potassium channel KCNH2 (Q12809 whole entry): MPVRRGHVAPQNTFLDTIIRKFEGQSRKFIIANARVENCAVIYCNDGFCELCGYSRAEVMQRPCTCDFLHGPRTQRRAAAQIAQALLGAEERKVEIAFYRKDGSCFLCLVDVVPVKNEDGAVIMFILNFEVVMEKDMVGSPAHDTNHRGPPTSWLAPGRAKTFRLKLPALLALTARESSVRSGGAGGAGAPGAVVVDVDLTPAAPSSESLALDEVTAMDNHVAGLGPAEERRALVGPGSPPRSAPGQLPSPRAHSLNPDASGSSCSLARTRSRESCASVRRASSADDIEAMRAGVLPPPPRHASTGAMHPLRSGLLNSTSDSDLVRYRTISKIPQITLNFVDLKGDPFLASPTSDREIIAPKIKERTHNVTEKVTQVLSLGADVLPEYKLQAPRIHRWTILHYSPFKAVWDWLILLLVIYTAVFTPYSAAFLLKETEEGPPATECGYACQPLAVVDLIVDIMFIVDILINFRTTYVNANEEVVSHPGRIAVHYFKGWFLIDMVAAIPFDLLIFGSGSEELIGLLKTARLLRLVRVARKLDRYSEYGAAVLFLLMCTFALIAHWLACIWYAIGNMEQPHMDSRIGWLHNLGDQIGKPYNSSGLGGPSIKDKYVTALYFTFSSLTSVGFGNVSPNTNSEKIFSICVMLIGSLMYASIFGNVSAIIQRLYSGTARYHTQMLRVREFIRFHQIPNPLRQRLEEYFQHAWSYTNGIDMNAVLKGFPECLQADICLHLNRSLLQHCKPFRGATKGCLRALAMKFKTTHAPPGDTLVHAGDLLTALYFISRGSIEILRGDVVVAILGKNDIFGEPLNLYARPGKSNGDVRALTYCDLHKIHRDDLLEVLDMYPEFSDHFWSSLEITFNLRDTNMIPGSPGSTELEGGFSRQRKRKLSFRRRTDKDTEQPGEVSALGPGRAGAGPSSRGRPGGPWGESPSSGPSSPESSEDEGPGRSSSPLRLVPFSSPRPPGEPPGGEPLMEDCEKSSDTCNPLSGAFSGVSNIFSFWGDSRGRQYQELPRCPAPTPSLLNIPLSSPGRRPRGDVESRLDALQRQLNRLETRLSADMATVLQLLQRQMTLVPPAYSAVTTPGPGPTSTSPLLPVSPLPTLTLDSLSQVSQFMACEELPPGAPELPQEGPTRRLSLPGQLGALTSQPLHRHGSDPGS

[22] = molecular target: GABA-A receptor; alpha-3/beta-3/gamma-2 (Homo sapiens) (UniProt P18507+P28472+P34903); assay: Positive allosteric modulation of GABA-A receptor alpha3beta3gamma2 (unknown origin) expressed in Xenopus laevis oocytes assessed as potentiation of EC3 GABA induced currents up to 1 uM at -60 mV holding potential by electrophysiological method relative to GABA; format: cell-based; outline: as §2
[23] = molecular target: GABA-A receptor; alpha-1/beta-3/gamma-2 (Homo sapiens) (UniProt P14867+P18507+P28472); assay: Positive allosteric modulation of GABA-A receptor alpha1beta3gamma2 (unknown origin) expressed in Xenopus laevis oocytes assessed as potentiation of EC3 GABA induced currents up to 1 uM at -60 mV holding potential by electrophysiological method relative to GABA; format: cell-based; outline: as §2
[24] = system: Mus musculus; assay: Neurotoxicity in Swiss Webster mouse assessed as induction of motor impairment at 40 mg/kg administered via oral gavage measured after 10 to 60 mins by rotarod method; format: toxicity, organism-based; conditions: in vivo
Outline: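 Female mice were given a single oral gavage dose of 40 mg/kg, either in 50% PBS/40% propylene glycol/10% DMSO or, for poorly soluble compounds, in 2% polyethylene glycol plus 2.5% hydroxymethyl cellulose. Rotarod performance was tested 10, 30 and 60 min after dosing, with diazepam 5 mg/kg as positive control.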

[25] = molecular target: T1, 5-hydroxytryptamine receptor 2C (Homo sapiens) (UniProt P28335); assay: Displacement of [3H]-mesulergine from human recombinant 5HT2C receptor expressed in HEK293T cells at 10 uM after 60 to 90 mins by scintillation counting; format: cell-based; conditions: HEK-293T, tested as the 2H-labelled form
T1 sequence (whole entry): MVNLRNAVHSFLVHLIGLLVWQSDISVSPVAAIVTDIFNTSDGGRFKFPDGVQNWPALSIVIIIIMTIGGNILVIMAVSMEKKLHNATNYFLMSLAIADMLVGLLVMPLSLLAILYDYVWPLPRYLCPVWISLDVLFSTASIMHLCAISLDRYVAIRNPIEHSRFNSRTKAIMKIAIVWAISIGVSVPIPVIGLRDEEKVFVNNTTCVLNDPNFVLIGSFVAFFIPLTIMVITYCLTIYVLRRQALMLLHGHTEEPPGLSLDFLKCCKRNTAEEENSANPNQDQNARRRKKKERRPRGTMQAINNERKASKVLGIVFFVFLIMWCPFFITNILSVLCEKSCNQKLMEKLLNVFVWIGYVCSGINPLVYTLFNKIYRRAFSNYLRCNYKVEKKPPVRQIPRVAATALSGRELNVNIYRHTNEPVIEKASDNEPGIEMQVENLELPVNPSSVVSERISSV

[26] = molecular target: GABA-A receptor; alpha-5/beta-3/gamma-2 (Homo sapiens) (UniProt P18507+P28472+P31644); assay: Positive allosteric modulation of GABA-A receptor alpha5beta3gamma2 (unknown origin) expressed in Xenopus laevis oocytes assessed as potentiation of EC3 GABA induced currents up to 1 uM at -60 mV holding potential by electrophysiological method relative to GABA; format: cell-based; outline: as §2

Drug metabolism [1]: Metabolite_Detected
Drug metabolism [2]: Metabolite_Detected
Compound: [2H]C([2H])([2H])Oc1ccc2c3nn(-c4ccc(O)cc4)c(=O)c-3c[nH]c2c1

Drug metabolism [3]: Metabolite_Detected
Drug metabolism [4]: Metabolite_Detected
Compound: COc1ccc(-n2nc3c4ccc(O)cc4[nH]cc-3c2=O)cn1

Drug metabolism [5]: Metabolite_Detected
Drug metabolism [6]: Metabolite_Detected
Compound: [2H]C([2H])([2H])Oc1ccc(-n2nc3c4ccc(O)cc4[nH]cc-3c2=O)cc1

Drug metabolism [1]: Metabolite_Detected
Drug metabolism [2]: Metabolite_Detected
Compound: COc1ccc(-n2nc3c4ccc(O)cc4[nH]cc-3c2=O)cc1

Drug metabolism [7]: Metabolite_Detected
Drug metabolism [8]: Metabolite_Detected
Compound: COc1ccc2c3nn(-c4ccc(O)nc4)c(=O)c-3c[nH]c2c1

Drug metabolism [3]: Metabolite_Detected
Drug metabolism [4]: Metabolite_Detected
Drug metabolism [7]: Metabolite_Detected
Drug metabolism [8]: Metabolite_Detected
Compound: O=c1c2c[nH]c3cc(O)ccc3c-2nn1-c1ccc(O)nc1

Compound: COc1ccc(-n2nc3c4ccc(Br)cc4[nH]cc-3c2=O)cc1
inhibition [9]: Active
inhibition [10]: Active
inhibition [11]: Active
t1/2 [12]: 1.7 h
remaining at 1 h, 10 µM [13]: 66.9%
Activity [14]: < 0%
Activity [15]: 900%
Activity ([15]; tested as the 2H-labelled form): inactive
solubility [16]: 3.3 µM (≈ 1.22 µg/mL)
remaining at 1 h, 10 µM [17]: 69%
Activity [18]: < 0%
inhibition [19]: Active
solubility [20]: 8.3 µM (≈ 3.07 µg/mL)
inhibition (INH) [21]: Not Active
Activity [22]: < 0%
Activity [23]: < 0%
Activity [24]: Non-Toxic
inhibition [25]: Active
Activity [26]: < 0%

Drug metabolism [1]: Metabolite_Detected
Drug metabolism [2]: Metabolite_Detected
Drug metabolism [5]: Metabolite_Detected
Drug metabolism [6]: Metabolite_Detected
Compound: O=c1c2c[nH]c3cc(O)ccc3c-2nn1-c1ccc(O)cc1

Drug metabolism [3]: Metabolite_Detected
Drug metabolism [4]: Metabolite_Detected
Compound: [2H]C([2H])([2H])Oc1ccc2c3nn(-c4ccc(O)nc4)c(=O)c-3c[nH]c2c1

Drug metabolism [5]: Metabolite_Detected
Drug metabolism [6]: Metabolite_Detected
Compound: COc1ccc2c3nn(-c4ccc(O)cc4)c(=O)c-3c[nH]c2c1

Compound: COc1cccc(-n2nc3c4cc(Cl)ccc4[nH]cc-3c2=O)c1
t1/2 [12]: 3.4 h
remaining at 1 h, 10 µM [13]: 81.4%
Activity [14]: < 0%
Activity [15]: 400%
Activity ([15]; tested as the 2H-labelled form): inactive
solubility [16]: 2.6 µM (≈ 0.847 µg/mL)
remaining at 1 h, 10 µM [17]: 59.8%
Activity [18]: < 0%
inhibition [19]: Active
solubility [20]: 6.8 µM (≈ 2.22 µg/mL)
inhibition (INH) [21]: Not Active
Activity [22]: < 0%
Activity [23]: < 0%
Activity [24]: Non-Toxic
Activity [26]: < 0%

Drug metabolism [7]: Metabolite_Detected
Drug metabolism [8]: Metabolite_Detected
Compound: [2H]C([2H])([2H])Oc1ccc(-n2nc3c4ccc(O)cc4[nH]cc-3c2=O)cn1
